Bioassay records as filed in PubChem.
Most compounds without a hit are left out; they make up all but 4.2% or so of the library.
OX1R antag-1: blocks the human orexin 1 receptor; O43613; CHO/OX1R cells, Fluo-8 calcium fluorescence, orexin A; inhibition, % at 5 µM; 330,000 compounds, 0.43% hits; AID 434989;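 active means inhibition above its plate's threshold, mean inhibition of all tested compounds on the plate plus 3 SD, cut at about 37% in these data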
Target sequence (O43613 whole entry, looked up): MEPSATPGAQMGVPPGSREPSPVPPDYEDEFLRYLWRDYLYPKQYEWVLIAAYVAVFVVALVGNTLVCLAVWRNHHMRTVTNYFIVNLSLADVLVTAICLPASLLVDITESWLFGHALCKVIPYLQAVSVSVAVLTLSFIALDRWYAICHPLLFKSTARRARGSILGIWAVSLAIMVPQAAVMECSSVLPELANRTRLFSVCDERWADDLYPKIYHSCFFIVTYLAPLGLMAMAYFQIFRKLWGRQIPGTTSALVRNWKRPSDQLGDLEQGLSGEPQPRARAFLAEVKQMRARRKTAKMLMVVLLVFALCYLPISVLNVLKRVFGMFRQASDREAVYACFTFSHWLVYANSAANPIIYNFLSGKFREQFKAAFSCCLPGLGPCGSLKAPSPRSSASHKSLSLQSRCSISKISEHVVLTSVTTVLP
GalR3 antag: human GalR3 antagonism | O60755 | HEK293 GalR3-CNG cAMP membrane potential fluorescence; galR3 body fused to GalR1 C-terminus | inhibition, % at 3 µM | 360,000 compounds, 0.44% hits | AID 651719;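 active means inhibition above the screen-wide average plus 3 SD, cut at about 13% in these data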;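 further: forskolin and galanin both at EC90 stimulate the cells; cAMP rise reported by CNG channel membrane potential dye signal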
Target sequence (O60755 1-299 limits assumed): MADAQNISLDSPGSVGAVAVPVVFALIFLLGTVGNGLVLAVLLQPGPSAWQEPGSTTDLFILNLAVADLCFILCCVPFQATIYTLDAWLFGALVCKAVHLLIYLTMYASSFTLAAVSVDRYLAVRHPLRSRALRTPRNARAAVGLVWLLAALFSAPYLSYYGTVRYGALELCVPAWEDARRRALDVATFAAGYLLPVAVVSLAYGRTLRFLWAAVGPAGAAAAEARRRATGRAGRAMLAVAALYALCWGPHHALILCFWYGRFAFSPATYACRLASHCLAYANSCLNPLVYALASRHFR
CHO parental Ca: signal in parental CHO cells, OX1R antagonist counter-screen. 330,000 compounds, 0.63% hits. inhibition, % at 5.6 µM. parental CHO-K1, ATP-induced calcium, Fluo-8 fluorescence. AID 463079;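 active means inhibition above that plate's mean sample inhibition plus 3 SD, cut at about 26% in these data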
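Material: parental CHO cells / Compound: single nominal dose of 5.6 µM per compound / Signal: Fluo-8 fluorescence / Replicates: singlicate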
OX1R antag-2: antagonists of human orexin 1 receptor (OX1R). inhibition, % at 6.6 µM. AID 485270. 330,000 compounds, 1.8% hits. O43613. OX1R-expressing cells, FRET antagonist read-out; in the data active means inhibition mostly above about 38%, no sharp cut-off; inactive means mostly below about 40%
TAAR1 antag: antagonists of human TAAR1 | Q96RJ0 | CHO RD-HGA16 TAAR1, Fluo-8 calcium fluorescence, antagonist | inhibition, % at 3 µM | 360,000 compounds, 1.5% hits;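 active means inhibition above a per-plate cutoff, the mean inhibition of test compounds on that plate plus 3 SD, cut at about 49% in these data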
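Assay system: RD-HGA16 CHO cells with stable hTAAR1 and Gα16 / Reagent: EC80 β-phenethylamine stimulus / Doses: 3 µM, single point / Timing: dye loading 75 min at 37 °C, then 30 min room temperature / Measured by: Fluo-8 intracellular calcium dye fluorescence, real-time kinetic reads / Controls: vehicle wells and EC80 agonist wells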
TAAR1 ag: agonists of human TAAR1 | Q96RJ0 | CHO RD-HGA16 TAAR1, Fluo-8 calcium fluorescence; vehicle wells 0%, saturating PEA agonist 100% | activation, % at 3 µM | 360,000 compounds, 0.99% hits;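 active means activation above the mean activation of all test compounds in the run plus 3 SD, cut at about 38% in these data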
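Signal – calcium-sensitive Fluo-8 signal, excitation 470-495, emission 515-575 nm · System – RD-HGA16 (CHO) cells co-expressing Gα16 and hTAAR1 · Incubation – 17-24 h seeding, 75 min 37 °C dye, 30 min RT · Compound dosing – 3 µM single concentration · Repeats – no replicates (n 1)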
TAAR1 nonsel count: nonselective antagonism, TAAR1 counter-screen; shares compounds with TAAR1 antag; counterscreen cell line, calcium fluorescence, antagonist mode; inhibition, % at 3 µM; 2,400 compounds, 77% hits; in the data active means inhibition above about 22%;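 further: CHO-Ga16 host cells stimulated with ATP at an EC80 level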
TAAR1 ant conf: confirmation of human TAAR1 antagonists. inhibition, % at 3 µM. 2,400 compounds, 40% hits. TAAR1-expressing cells, fluorescence antagonist read-out. AID 651785. shares compounds with TAAR1 antag; in the data active means inhibition above about 49%;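 further: CHO-Ga16 host cells challenged with agonist PEA near its EC80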
Ga16 ag counter: counter-screen for TAAR1 antagonists: nonselective Ga16 agonists | shares compounds with TAAR1 antag | Ga16-expressing cells, calcium fluorescence, agonist counterscreen | activation, % at 3 µM | 2,400 compounds, 18% hits; in the data active means activation above about 12%
TAAR1 ag counter: TAAR1 agonism, antagonist counter-screen | 2,400 compounds, 2% hits | AID 651955 | hTAAR1 cell line, fluorescence activation, agonist mode | shares compounds with TAAR1 antag | activation, % at 3 µM; in the data active means activation above about 37%;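 further: CHO cells stably expressing TAAR1 with calcium dye readout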
Each line names hits and unclear results; the compound was inactive in the other large screens (follow-up assays come after a bar, where shown); ! = not active in a repeat.

CC(=O)Nc1ccc(S(=O)(=O)N(C)c2ccc(O)cc2)cc1	none
COc1ccccc1CN(C)C(=O)c1ccc(S(=O)(=O)Nc2c(C)n(C)n(-c3ccccc3)c2=O)cc1	TAAR1 antag 50.1 | TAAR1 nonsel count inactive | TAAR1 ant conf inactive | Ga16 ag counter inactive | TAAR1 ag counter inactive
Cc1occc1C(=O)N=Nc1c(O)n(C)c2ccccc12	none
c1ccc(SCc2cn(C[C@H]3CC[C@@H]([C@@H]4CC[C@H](Cn5cc(CSc6ccccc6)nn5)O4)O3)nn2)cc1	TAAR1 antag 70.8 | TAAR1 nonsel count 36.5 | TAAR1 ant conf 56.0 | Ga16 ag counter 14.2 | TAAR1 ag counter inactive
COc1ccc(S(=O)(=O)Nc2c(NC3CCCCC3)c3ccccc3oc2=O)cc1OC	TAAR1 antag 50.8 | TAAR1 nonsel count inactive | TAAR1 ant conf inactive | Ga16 ag counter inactive | TAAR1 ag counter inactive
Cc1nn(-c2ccccc2)c(N2CCCC2)c1/C=N/NC(=O)c1cc2ccccc2cc1O	TAAR1 antag 50.9 | TAAR1 nonsel count 44.0 | TAAR1 ant conf 49.8 | Ga16 ag counter 11.9 | TAAR1 ag counter inactive
C=CCC[C@H](Cc1ccc(F)cc1)C(=O)OC[C@H](Cc1c[nH]c2ccccc12)NC(=O)[C@H](CC=C)CC(=O)NCCO	TAAR1 antag 73.0 | TAAR1 nonsel count 25.7 | TAAR1 ant conf inactive | Ga16 ag counter inactive | TAAR1 ag counter inactive
C[C@H]1CN(C(=O)OC(C)(C)C)CCN1c1ccc(Br)c(C#N)c1	TAAR1 antag 52 (no result: OX1R antag-1, CHO parental Ca, OX1R antag-2) | TAAR1 nonsel count 38 | TAAR1 ant conf inactive | Ga16 ag counter inactive | TAAR1 ag counter inactive
Cc1ccc(CSCCNC(=O)/C=C/c2ccccc2Cl)cc1	TAAR1 antag 52.2 | TAAR1 nonsel count 24.8 | TAAR1 ant conf inactive | Ga16 ag counter inactive | TAAR1 ag counter inactive
Nc1nc(-c2cc(O)ccc2[N+](=O)[O-])cc(-c2ccccc2)c1[N+](=O)[O-]	TAAR1 antag 49 (no result: OX1R antag-1, CHO parental Ca, OX1R antag-2) | TAAR1 nonsel count 24 | TAAR1 ant conf inactive | Ga16 ag counter inactive | TAAR1 ag counter inactive
N#Cc1ccc(-c2c(-c3ccccc3)ncc3cc(F)ccc23)cc1	TAAR1 antag 58.7 | TAAR1 nonsel count inactive | TAAR1 ant conf inactive | Ga16 ag counter inactive | TAAR1 ag counter inactive
Cc1ccc(S(=O)(=O)N/N=C/c2ccccc2F)cc1[N+](=O)[O-]	none
CCC(C)Sc1cccc(-c2nc3ccc(C)cn3c2NC2CCCCC2)c1 (configuration not stated)	TAAR1 antag 57.4! | TAAR1 nonsel count 35.1 | TAAR1 ant conf 48.8 | Ga16 ag counter inactive | TAAR1 ag counter inactive
O=C(COC(=O)Cn1cnc2ccccc21)Nc1ccc2c(c1)OCCO2	none
COc1ccc(OCC(=O)Nc2ccc(NC(=O)c3cccs3)c(OC)c2)cc1	none
O=C1N[C@@H](c2ccccc2)COC(=O)[C@@H](Cc2ccc(F)cc2)CC/C=C/C[C@H]1CC(=O)N(CCO)Cc1ccccc1	TAAR1 antag 70.9 | TAAR1 nonsel count 31.5 | TAAR1 ant conf 55.8 | Ga16 ag counter 13.8 | TAAR1 ag counter inactive
O=C1NCN(c2ccccc2)C12CCN(CCCC(c1ccc(F)cc1)c1ccc(F)cc1)CC2	OX1R antag-1 40, TAAR1 antag 78 (no result: GalR3 antag) | TAAR1 nonsel count 47 | TAAR1 ant conf inactive | Ga16 ag counter 20 | TAAR1 ag counter inactive
COC(=O)C1=C(C)N(Cc2cccc(C(F)(F)F)c2)C(=NCc2ccc(OC)cc2)NC1c1ccc(F)cc1 (configuration not stated)	TAAR1 antag 53 (no result: OX1R antag-1, CHO parental Ca, OX1R antag-2) | TAAR1 nonsel count 41 | TAAR1 ant conf inactive | Ga16 ag counter 15 | TAAR1 ag counter inactive
Cc1noc(C)c1COC(=O)Cc1ccc(Cl)cc1	none
COc1cccc(N2CCN(CC(=O)NCc3ccccc3)CC2)c1	none
COc1ccc(NC(=O)c2sc3ncnc(N4CCN(c5ccccn5)CC4)c3c2C)cc1Cl	TAAR1 antag 80 | TAAR1 nonsel count 48 | TAAR1 ant conf 55 | Ga16 ag counter 13 | TAAR1 ag counter inactive
Clc1ccc(OCc2nnc(SCc3nc4ccccc4[nH]3)n2Cc2ccco2)cc1	TAAR1 antag 50 | TAAR1 nonsel count 45 | TAAR1 ant conf 54 | Ga16 ag counter 14 | TAAR1 ag counter inactive
CN1C(=O)CSc2ccc(NC(=O)N3CCOCC3)cc21	none
Nc1ccc(C#Cc2ccc3oc4ccccc4c(=O)c3c2)cc1	TAAR1 antag 68 | TAAR1 nonsel count inactive | TAAR1 ant conf inactive | Ga16 ag counter inactive | TAAR1 ag counter inactive
Cc1cc(O)c(C2(C(F)(F)F)NCCNC2=O)cc1C (configuration not stated)	none
CC(=O)N1CCN(C(C)=O)c2ccccc21	none (no result: OX1R antag-1, CHO parental Ca, OX1R antag-2)
CC1(C)OC(=O)C2=C(C[C@@H](C3CCCCC3)O[C@H]2c2ccc(Cl)cc2)O1	TAAR1 antag 50 (no result: OX1R antag-1, CHO parental Ca, OX1R antag-2) | TAAR1 nonsel count inactive | TAAR1 ant conf inactive | Ga16 ag counter inactive | TAAR1 ag counter inactive
Cc1cc(SCC(=O)N/N=C/c2ccc(O)c(O)c2)nc2ccccc12	none
CCOc1cccc(N)c1	none (no result: GalR3 antag, TAAR1 antag, TAAR1 ag)
O=C(Cc1ccc(F)cc1)Nc1nc(-c2ccc(F)c(F)c2)cs1	TAAR1 antag 73.6 (no result: OX1R antag-1, CHO parental Ca, OX1R antag-2) | TAAR1 nonsel count 34.2 | TAAR1 ant conf inactive | Ga16 ag counter inactive | TAAR1 ag counter inactive
O=C(CCN1C(=O)CSc2ccccc21)Nc1ccc(C(F)(F)F)cc1	TAAR1 antag 62 | TAAR1 nonsel count inactive | TAAR1 ant conf inactive | Ga16 ag counter inactive | TAAR1 ag counter inactive
CCn1c(SCC(=O)N(C)Cc2ccc(OC)c(F)c2)nc2cc(S(N)(=O)=O)ccc21	none
c1ccc(CCNc2ncnc3sccc23)nc1	none
